Among the data in ChEMBL document CHEMBL1148175, “Immunostimulant agents from Andrographis paniculata” (1993) are Activity values, retold here.

Common to all, as to format: functional
For experiment [1], the system named is Mus musculus. The experiment can be described thus: Immunostimulant activity in sheep RBC-immunized BALB/c albino mouse assessed as hemagglutininating antibody titer at 1 mg/kg, po administered daily for 7 days by microtiter hemagglutinination technique. Summed up:
(§1)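 Compound dissolved in 0.05 M phosphate buffer pH 7.2 with 0.1 M NaCl, given orally daily for 7 days or ip on days -7 and -3, then ip immunization with 1×10^8 SRBC. Serum from retro-orbital bleed on day 5; twofold dilutions mixed with 1% SRBC, 1.5-2 h at room temperature. Titer = reciprocal of highest dilution giving 50% agglutination. Two experiments, four mice each.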

Experiment [2] deals with Mus musculus. The experiment can be described thus: Immunostimulant activity in sheep RBC-immunized BALB/c albino mouse assessed as delayed-type hypersensitivity response-related right foot pad thickness at 4 mg/kg, ip administered on day 7 and 3 prior to immunization measured after 5 days relative to non-immunized foot pad thickness. To be noted: route intraperitoneal. Summed up: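 Mice (BALB/c, either sex, 20-22 g; four per group) immunized ip with 1×10^8 SRBC on day 0; on day 5 challenged with 1×10^8 SRBC (50 μl) in right foot pad. Foot pad thickness read 24 h later; reaction in mm = right (SRBC) minus PBS-injected pad. Compound in PBS pH 7.2 given ip on days -7 and -3. Student's t-test.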

For experiment [3], the system named is Mus musculus. The experiment can be described thus: Nonspecific immunostimulant activity in sheep RBC-immunized BALB/c albino mouse assessed as [3H]thymidine uptake by splenic lymphocytes at 4 mg/kg, ip administered on day 7 and 3 prior to immunization by liquid scintillation counting. As to conditions: route intraperitoneal. Summed up: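 Spleen cells from ip-treated mice (days -7, -3) at 1.5×10^6 cells/ml in complete RPMI-1640 with fetal calf serum, cultured in triplicate 3 days at 37° under 5% CO2, then pulsed 18 h with 1 μCi 3H-thymidine. Incorporation counted by scintillation, reported as cpm ± SD.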

The test system of experiment [4] is Mus musculus. The experiment can be described thus: Nonspecific immunostimulant activity in sheep RBC-immunized BALB/c albino mouse assessed as macrophage migration index at 4 mg/kg, ip administered on day 7 and 3 prior to immunization measured after 18 to 24 hrs. To be noted: route intraperitoneal. Summed up: (§2)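 Peritoneal exudate cells from dosed mice (oral daily 7 days, or ip on days -7 and -3) packed in microhematocrit capillaries and allowed to migrate 18-24 h in a migration chamber. MMI = ratio of migration areas, control vs. treated animals. Two experiments, four mice each.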

Experiment [5] deals with Mus musculus. The experiment can be described thus: Immunostimulant activity in sheep RBC-immunized BALB/c albino mouse assessed as hemagglutininating antibody titer at 4 mg/kg, ip administered on day 7 and 3 prior to immunization measured after 5 days by microtiter hemagglutinination technique. As to conditions: route intraperitoneal. Summed up: as §1
Experiment [6] concerns Mus musculus. The experiment can be described thus: Immunostimulant activity in sheep RBC-immunized BALB/c albino mouse assessed as hemolytic plaque-forming cells per 10^5 spleen cells at 4 mg/kg, ip administered on day 7 and 3 prior to immunization measured after 5 days. To be noted: route intraperitoneal. Summed up: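 Following ip dosing on days -7 and -3 and ip SRBC (1×10^8) on day 0, splenic hemolytic plaques counted on day 5 by Jerne-Nordin technique, duplicate per mouse. Group means expressed as PFC/10^5 spleen cells. Three experiments with four animals each; Student's t-test.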

Experiment [7] relates to Mus musculus. The experiment can be described thus: Immunostimulant activity in sheep RBC-immunized BALB/c albino mouse assessed as macrophage migration index at 1 mg/kg, po administered daily for 7 days measured after 18 to 24 hrs. Summed up: as §2
The subject of experiment [8] is Mus musculus. The experiment can be described thus: Nonspecific immunostimulant activity in sheep RBC-immunized BALB/c albino mouse assessed as phagocytosis of [14C] leucine labeled Escherichia coli at 4 mg/kg, ip administered on day 7 and 3 prior to immunization. As to conditions: route intraperitoneal. Summed up: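 Peritoneal macrophages from mice dosed ip on days -7 and -3 incubated in vitro with E. coli labelled with 14C-leucine (sp. act. 190 mCi/mmol). Uptake expressed as percentage incorporation of 14C-leucine. Three experiments, four animals each.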

For the compound `C=C1CC[C@@H]2[C@](C)(CO)[C@H](O)CC[C@@]2(C)[C@@H]1C/C=C1/C(=O)OC[C@H]1O` [ANDROGRAPHOLIDE], the Activity is on record as 1280 in the experiment on Mus musculus [1]; 2.5 mm in the experiment on Mus musculus [2]; 6486 cpm in the experiment on Mus musculus [3]; 2.84 in the experiment on Mus musculus [4]; 1536 in the experiment on Mus musculus [5]; 128 in the experiment on Mus musculus [6]. Moreover, the Activity worked out at 1.6 in the experiment on Mus musculus [7] and 55.56% in the experiment on Mus musculus [8].

As to `C=C1CC[C@@H]2[C@](C)(CO[C@@H]3O[C@H](CO)[C@@H](O)[C@H](O)[C@H]3O)CCC[C@@]2(C)[C@@H]1CCC1=CCOC1=O` [NEOANDROGRAPHOLIDE], the Activity was found to be 1365.33 with Mus musculus [1], 2.51 in the experiment on Mus musculus [4], 1638.4 in the experiment on Mus musculus [5] and 1.9 with Mus musculus [7].
